RORA act – activates the human nuclear receptor RORA | P35398 | CHO-K1 Gal4-RORA LBD luciferase reporter, luminescence; percent increase over mock-subtracted basal signal | activation, % at 10 µM | 65,000 tested, 1.5% active | AID 560;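 active means activation above the mean of all tested compounds plus 3 SD, cut at about 49% in these data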;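 further: 0% = DMSO-treated RORA cells and 100% = added signal equal to DMSO minus mock-transfected cells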
Target sequence (P35398 whole entry, looked up, the tested form may be a part): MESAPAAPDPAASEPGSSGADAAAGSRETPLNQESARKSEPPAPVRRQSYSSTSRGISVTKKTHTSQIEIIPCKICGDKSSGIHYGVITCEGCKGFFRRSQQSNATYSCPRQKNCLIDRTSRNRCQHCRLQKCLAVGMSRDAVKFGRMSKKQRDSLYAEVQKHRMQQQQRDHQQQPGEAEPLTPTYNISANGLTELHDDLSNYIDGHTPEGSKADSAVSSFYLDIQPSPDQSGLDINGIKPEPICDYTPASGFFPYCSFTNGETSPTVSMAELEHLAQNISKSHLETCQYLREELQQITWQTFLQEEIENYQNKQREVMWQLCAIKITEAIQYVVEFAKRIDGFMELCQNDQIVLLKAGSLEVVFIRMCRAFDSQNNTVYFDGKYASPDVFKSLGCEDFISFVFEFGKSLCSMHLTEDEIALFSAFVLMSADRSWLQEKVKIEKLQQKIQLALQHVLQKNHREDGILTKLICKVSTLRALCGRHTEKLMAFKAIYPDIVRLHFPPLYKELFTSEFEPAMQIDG
SF1 activator – activators of human nuclear receptor SF-1. activation, % at 10 µM. CHO-K1 Gal4-SF-1 LBD luciferase reporter; % increase over DMSO SF-1-specific signal. 65,000 tested, 1.9% active;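 active means activation above the mean activation of all tested compounds plus 3 SD, cut at about 50% in these data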
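material = CHO-K1 cells with Gal4–hSF-1 LBD chimera plus Gal4-driven luciferase | compound = 10 µM single point, 1% DMSO | incubation = 20 h compound exposure at 37 °C after 1 h cell settling | measured by = SteadyLite luciferase luminescence | evaluation = percent activation relative to DMSO median and mock-transfected background | control set = DMSO negative control and −SF1 background wells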
BAP1 inh – blocks human BAP1 ubiquitin-AMC hydrolysis; Q92560; recombinant BAP1, Ub-AMC hydrolysis fluorescence kinetic; active compounds read low; activity remaining (% of control), % at 20 µM; 72,000 tested, 0.48% active; AID 436;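 active means activity remaining at or below 50% of control, provided the compound also passes the data quality filters; inactive means the rest, including low values that fail the filters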;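 further: 100% = DMSO wells rate and 0% = substrate alone blank rate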
JNK3 blocker – JNK3 (human) kinase inhibition; inhibition, % at 8 µM; purified JNK3 kinase activity, HTS; AID 746; 60,000 tested, 0.61% active; in the data active means inhibition above about 17%;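 further: 0% = DMSO and 100% = reference inhibitor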
E coli RNAP – blocks E. coli RNA polymerase transcription; P0A8V2; fluorescence transcription assay; inhibition, %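 (tested at 10 µM)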; 62,000 tested, 0.2% active; in the data active means inhibition above about 20%;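 further: 0% = enzyme without compound and 100% = no enzyme blank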
* hit, by the source's call. Compounds with a hit are over-represented: about 3.2% of the library has one in this group of screens.

What do the screens show for `Nn1c(Nc2ccccc2)nc2ccccc21`?
RORA act: 50.5*; SF1 activator: 41.7; BAP1 inh: 84.3; JNK3 blocker: -15.2; E coli RNAP: 2.6

How did O=C(NCCC1=CCCCC1)c1ccc(CN2CCOCC2)cc1 do in these assays?
RORA act: 96.0*; SF1 activator: 39.9; BAP1 inh: 98.5; JNK3 blocker: 5.4; E coli RNAP: 8.0

What do the screens show for `Cc1noc(C)c1C(=O)Nc1sc2c(c1C(N)=O)CCCCC2`?
RORA act: -18.0; SF1 activator: 13.7; JNK3 blocker: -1.8; E coli RNAP: 2.8

What do the screens show for `O=C(Nc1ccccc1Cl)c1cccc([N+](=O)[O-])c1`?
BAP1 inh: 49.0

How did CC(C)c1ccc(O)c(NC(=O)c2cncc(Br)c2)c1 do in these assays?
RORA act: -0.3; SF1 activator: -8.3; BAP1 inh: 98.1; JNK3 blocker: -5.6; E coli RNAP: 1.5

Results for O=C(CSc1ncccn1)Nn1cnnc1 ?
RORA act: 2.7; SF1 activator: 15.0; BAP1 inh: 96.0; JNK3 blocker: 4.8; E coli RNAP: 8.3

Results for CCOC(=O)c1c(NC(=O)c2ccc(Cl)s2)sc(C)c1C ?
RORA act: 0.6; SF1 activator: -6.4; BAP1 inh: 109.7; JNK3 blocker: 6.3; E coli RNAP: 3.3

Results for c1ccc(-c2noc(C3CCCCC3)n2)nc1 ?
RORA act: 60.7*; SF1 activator: 55.8*; JNK3 blocker: 7.0; E coli RNAP: -1.1

How did Cc1ccc2nc(SCC(=O)N3CCCC3)[nH]c2c1 do in these assays?
RORA act: 74.3*; SF1 activator: 52.8*; BAP1 inh: 94.3; JNK3 blocker: 4.9; E coli RNAP: 4.6

Results for Cc1ccc2nc(CCc3nc4ccc(C)cc4o3)oc2c1 ?
RORA act: -0.8; SF1 activator: -3.4; BAP1 inh: 89.7; JNK3 blocker: 7.2; E coli RNAP: 5.8

How did COCc1nnc(NS(=O)(=O)c2ccc(NC(C)=O)cc2)s1 do in these assays?
RORA act: -31.2; SF1 activator: -0.4; BAP1 inh: 86.6; JNK3 blocker: -1.0; E coli RNAP: 4.9

Results for Cc1ccc2cc(CN(Cc3ccco3)C(=O)c3cccs3)c(=O)[nH]c2c1 ?
RORA act: 76.2*; SF1 activator: 44.8; BAP1 inh: 112.2; JNK3 blocker: 4.2; E coli RNAP: 13.3

Results for CCOc1cccc(=O)c2c(C)n(Cc3ccco3)c(C)c12 ?
RORA act: -9.2; SF1 activator: -13.5; BAP1 inh: 77.0; JNK3 blocker: -2.8; E coli RNAP: 9.7

How did Cc1cc(-c2nc3c4c5c(sc4[nH]c(=O)n3n2)CCC5)c(C)o1 do in these assays?
RORA act: 14.1; SF1 activator: -0.7; JNK3 blocker: -3.7; E coli RNAP: 10.4

Results for Cc1nn(-c2nc3ccccc3s2)c(N)c1-c1ccccc1 ?
RORA act: 43.3; SF1 activator: 60.0*; BAP1 inh: 72.3; JNK3 blocker: -7.4; E coli RNAP: 3.4

Results for O=C1N(O)C2(C=CCCC2)/C(=N\O)C12CCCCC2 (stereo not drawn) ?
RORA act: -11.4; SF1 activator: -18.7; BAP1 inh: 97.2; JNK3 blocker: 0.6; E coli RNAP: 33.5*

What do the screens show for `CNC(=O)/C(=N\O)c1ccccc1`?
RORA act: 18.3; SF1 activator: -14.2; BAP1 inh: 104.8; JNK3 blocker: -14.2; E coli RNAP: -1.6

What do the screens show for `O=C(Cc1ccc(Br)cc1)c1ccc(O)cc1O`?
RORA act: 37.2; SF1 activator: 83.6*; BAP1 inh: 82.0; JNK3 blocker: 4.2; E coli RNAP: 8.8

Results for COc1cc(CC(=O)Nc2nccs2)cc(OC)c1OC ?
RORA act: -5.9; SF1 activator: -14.1; BAP1 inh: 116.9; JNK3 blocker: 23.2*; E coli RNAP: -6.7

What do the screens show for `O=C(c1ccco1)N1CCN(c2ccc(Cl)cc2)CC1`?
RORA act: 98.2*; SF1 activator: 46.1; BAP1 inh: 116.6; JNK3 blocker: 2.4; E coli RNAP: -0.6

What do the screens show for `O=C(OCc1nc2ccccc2s1)c1cnccn1`?
RORA act: 53.1*; SF1 activator: 54.3*; BAP1 inh: 65.2; JNK3 blocker: -2.6; E coli RNAP: 6.0

What do the screens show for `O=C(Cc1ccccc1)Nc1ccc2oc(-c3ccncc3)nc2c1`?
RORA act: 23.1; SF1 activator: 7.0; BAP1 inh: 91.7; JNK3 blocker: 0.7; E coli RNAP: 2.0

Results for CCCN1C2CCCC1CC(NC(=O)Nc1cccc(C(C)=O)c1)C2 (stereo not drawn) ?
RORA act: -1.4; SF1 activator: 7.3; BAP1 inh: 93.7; JNK3 blocker: 0.6; E coli RNAP: -1.1

How did CSc1nc2ccccc2n1CC(=O)N1CCCCC1 do in these assays?
RORA act: -16.6; SF1 activator: 2.2; BAP1 inh: 100.4; JNK3 blocker: 2.1; E coli RNAP: 5.2

Results for CN1C(=O)CSc2ccc(NC(=O)N3CCN(c4ccccn4)CC3)cc21 ?
RORA act: -18.6; SF1 activator: -17.3; BAP1 inh: 71.3; JNK3 blocker: -2.8; E coli RNAP: 7.9

Results for CCCCC(=O)Nc1ccc(C(=O)Nc2ccc3c(c2)OCO3)cc1 ?
RORA act: 60.3*; SF1 activator: 51.2*; BAP1 inh: 65.8; JNK3 blocker: 0.7; E coli RNAP: 8.5

How did CCCOc1ccc(-c2nnc(-c3ccncc3)o2)cc1 do in these assays?
RORA act: 27.5; SF1 activator: 48.8; BAP1 inh: 54.5; JNK3 blocker: -0.2; E coli RNAP: -7.7

What do the screens show for `CNC(=O)c1c(NC(=O)c2nc3ccccc3s2)sc2c1CCC2`?
RORA act: 96.0*; SF1 activator: 72.5*; BAP1 inh: 55.9; JNK3 blocker: 6.0; E coli RNAP: 10.6

What do the screens show for `COC(=O)Nc1nc2ccc(C(=O)c3cccs3)cc2[nH]1`?
BAP1 inh: 85.0

How did O=C(NCCN1CCOCC1)c1cc(-c2ccccc2)on1 do in these assays?
RORA act: -1.0; SF1 activator: 36.8; BAP1 inh: 112.1; JNK3 blocker: 4.0; E coli RNAP: 14.5

Results for COc1cccc2c(=O)c(C/C=C(/C)Cl)c(C)[nH]c12 ?
RORA act: 5.4; SF1 activator: 2.3; BAP1 inh: 66.5; JNK3 blocker: 18.4*; E coli RNAP: -11.2

How did Clc1ccccc1-c1nc2ccccc2[nH]1 do in these assays?
BAP1 inh: 87.7

What do the screens show for `C/C(=N\O)c1ccc2c3c([nH]c2c1)CCCC3`?
RORA act: 54.1*; SF1 activator: 64.1*; BAP1 inh: 92.7; JNK3 blocker: -4.5; E coli RNAP: 3.9

What do the screens show for `CCOC(=O)c1nnn(-c2nonc2N)c1CNc1ccc(C)c(Br)c1`?
RORA act: 7.2; SF1 activator: 3.9; BAP1 inh: 83.1; JNK3 blocker: 4.2; E coli RNAP: -8.1

Results for CCOc1ccc(N=C(NC#N)SC)cc1 ?
RORA act: 17.2; SF1 activator: -4.7; BAP1 inh: 94.2; JNK3 blocker: 1.2; E coli RNAP: 5.6

Source: PubChem BioAssay (several laboratories)
